Experimental data published in ChEMBL document CHEMBL1150050, “Antimutagenic agents from natural products” (J Nat Prod, 1992).
Calls of active or inactive are those of the source. The calls are words filed in the database; no cut-off is given here.

Key:
Salmonella typhimurium [1] = experiment: Toxicity in Salmonella Typhimurium TA98 at 75 to 300 ug/plate after 48 to 72 hrs in presence of liver S-9 fraction; type: organism-based; conditions: salmonella enterica subsp. enterica serovar typhimurium
Summary of the method: (§1)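 Toxicity plates were set up with bacteria, Ames S-9 preparation and test substance, with histidine in place of 2-aminoanthracene. They were mixed with top agar and incubated 48–72 h.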

Salmonella typhimurium [2] = experiment: Toxicity in Salmonella Typhimurium TA100 at 75 to 300 ug/plate after 48 to 72 hrs in presence of liver S-9 fraction; type: organism-based; conditions: salmonella enterica subsp. enterica serovar typhimurium; summary of the method: as §1
Salmonella typhimurium [3] = experiment: Antimutagenic activity in Salmonella Typhimurium TA98 assessed as inhibition of 2-aminoanthracene-induced mutation at 75 ug/plate after 48 to 72 hrs by Ames assay in presence of liver S-9 fraction; type: functional, organism-based; conditions: Salmonella enterica subsp. enterica serovar Typhimurium
Summary of the method: (§2)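 Bacteria were combined with Ames S-9 metabolic activation preparation, test substance in DMSO and 2-aminoanthracene at 2.5 μg/plate, mixed with top agar and incubated 48–72 h. Mutagenicity inhibition was assessed relative to 2-aminoanthracene.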

Salmonella typhimurium [4] = experiment: Antimutagenic activity in Salmonella Typhimurium TA98 assessed as inhibition of 2-aminoanthracene-induced mutation at 150 ug/plate after 48 to 72 hrs by Ames assay in presence of liver S-9 fraction; type: functional, organism-based; conditions: Salmonella enterica subsp. enterica serovar Typhimurium; summary of the method: as §2
Salmonella typhimurium [5] = experiment: Antimutagenic activity in Salmonella Typhimurium TA100 assessed as inhibition of ethyl methanesulfonate-induced mutation at 300 ug/plate after 48 to 72 hrs by Ames assay in presence of liver S-9 fraction; type: functional, organism-based; conditions: Salmonella enterica subsp. enterica serovar Typhimurium
Salmonella typhimurium [6] = experiment: Antimutagenic activity in Salmonella Typhimurium TA100 assessed as inhibition of ethyl methanesulfonate-induced mutation at 32 to 300 ug/plate after 48 to 72 hrs by Ames assay in presence of liver S-9 fraction; type: functional, Salmonella enterica subsp. enterica serovar Typhimurium; parameters: scale not given: the % may be the effect or the level left
Salmonella typhimurium [7] = experiment: Toxicity in Salmonella Typhimurium TA98 at 75 to 600 ug/plate after 48 to 72 hrs in presence of liver S-9 fraction; type: organism-based; conditions: salmonella enterica subsp. enterica serovar typhimurium; summary of the method: as §1
Salmonella typhimurium [8] = experiment: Toxicity in Salmonella Typhimurium TA100 at 75 to 600 ug/plate after 48 to 72 hrs in presence of liver S-9 fraction; type: organism-based; conditions: salmonella enterica subsp. enterica serovar typhimurium; summary of the method: as §1

SMILES	Activity (Salmonella typhimurium [1])	Activity (Salmonella typhimurium [2])	Activity (Salmonella typhimurium [3])	Activity (Salmonella typhimurium [4])	Activity (Salmonella typhimurium [5])	Activity (Salmonella typhimurium [6]) [%]	Activity (Salmonella typhimurium [7])	Activity (Salmonella typhimurium [8])
CC1(C)[C@@H](Br)CC[C@]2(C)Oc3cc(Br)c(O)cc3C[C@@H]12	Non-toxic	Non-toxic	Active	Active	Active	80		
CC1(C)[C@@H](Br)CC[C@@]2(C)Oc3cc(Br)c(O)cc3C[C@@H]12 [CYMOBARBATOL]	Non-toxic	Non-toxic	Active	Active	Active	80		
CC(C)=CCC/C(C)=C/Cc1cc(O)c(Br)cc1O [CYMOPOL]							Toxic	Toxic
